The test system of assay [1] is Escherichia coli. In words: Antibacterial activity against Escherichia coli 25922 by microdilution method. Type of assay: functional. Put shortly:
(§1)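 MIC determined by CLSI broth microdilution; organisms were ATCC strains and clinical isolates.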

Assay [2] relates to Escherichia coli. Kind of assay: Antibacterial activity against Escherichia coli 1411 by microdilution method. It counts as functional. Put shortly: as §1
For assay [3], the system named is Klebsiella pneumoniae. In words: Antibacterial activity against Klebsiella pneumoniae 4352 by microdilution method. Type of assay: functional. The gist of the method: as §1
Assay [4] deals with Staphylococcus aureus. In words: Antibacterial activity against methicillin-resistant Staphylococcus aureus 43300 by microdilution method. It counts as functional. The gist of the method: (§2)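 MIC values from CLSI broth microdilution. Strains came from the ATCC collection and from clinical isolates.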
In assay [5] the test system is Staphylococcus aureus. Kind of assay: Antibacterial activity against methicillin-sensitive Staphylococcus aureus 6538 by microdilution method. Type of assay: functional. The gist of the method: as §2
On the technique in general: Broth dilution looks for growth in wells or tubes with falling amounts of substance.

The subject of assay [6] is Staphylococcus aureus. In words: Antibacterial activity against methicillin-sensitive Staphylococcus aureus 29213 by microdilution method. Type of assay: functional. Put shortly:
as §2

The test system of assay [7] is Pseudomonas aeruginosa. In words: Antibacterial activity against Pseudomonas aeruginosa 27853 by microdilution method. Type of assay: functional. Put shortly: as §1
Assay [8] relates to Streptococcus pneumoniae. In words: Antibacterial activity against Streptococcus pneumoniae 49619 by microdilution method. Type of assay: functional. Put shortly: as §1
Assay [9] relates to Enterococcus faecium. Kind of assay: Antibacterial activity against vancomycin-resistant Enterococcus faecium 700221 by microdilution method. It counts as functional. The gist of the method: as §2
The test system of assay [10] is HepG2. In words: Cytotoxicity against human HepG2 cells assessed as effect on cell viability at 43 ug/mL after 48 hrs by celltiter glow assay. It counts as functional, cell-based. The gist of the method:
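HepG2 grown in MEM with 10% heat-inactivated FBS, 0.10 mM nonessential amino acids, 1 mM pyruvate, 37 °C, 5% CO2. Seeded at 1.25 × 10^5 cells/mL 24 h before treatment. DMSO-dissolved compounds tested over 0.6–128 µg/mL (1% final DMSO) for 48 h. Luminescent CellTiter-Glo viability read-out relative to DMSO control; CC90 taken.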
On the technique in general: ATP-based viability assays read luminescence as a measure of living cells.

Assay [11] has as its system NHDF. Kind of assay: Cytotoxicity against NHDF cells after 48 hrs by celltiter glow assay. It counts as functional. Conditions: Homo sapiens. The gist of the method:
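Fibroblasts kept at 37 °C, 5% CO2 in FGM-2 medium, passage ≤16. Seeded at 1.25 × 10^5 cells/mL 24 h before dosing. Compounds dissolved in DMSO, tested 0.6–128 µg/mL at 1% final DMSO for 48 h. Viability by CellTiter-Glo luminescence, expressed as percent of DMSO control.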

In assay [12] the test system is Pseudomonas aeruginosa. Kind of assay: Antibacterial activity against Pseudomonas aeruginosa 1473 by microdilution method. Type of assay: functional. The gist of the method: as §2
The subject of assay [13] is Staphylococcus aureus. Kind of assay: Antibacterial activity against methicillin-sensitive Staphylococcus aureus 100 ATCC 29213 by microdilution method. Type of assay: functional. Put shortly: as §2
The subject of assay [14] is Staphylococcus aureus. In words: Antibacterial activity against methicillin-resistant Staphylococcus aureus 1137 by microdilution method. It counts as functional. Put shortly:
as §2

The subject of assay [15] is Staphylococcus aureus. In words: Antibacterial activity against methicillin-resistant Staphylococcus aureus 2170 by microdilution method. Type of assay: functional. The gist of the method: as §2
The test system of assay [16] is Staphylococcus aureus. Kind of assay: Antibacterial activity against vancomycin-intermediate Staphylococcus aureus 2012 by microdilution method. Type of assay: functional. Put shortly: as §2
The subject of assay [17] is Staphylococcus aureus. Kind of assay: Antibacterial activity against vancomycin-intermediate Staphylococcus aureus 2018 by microdilution method. Type of assay: functional. Put shortly: as §2
For assay [18], the system named is Staphylococcus aureus. Kind of assay: Antibacterial activity against Linezolid, methicillin-resistant Staphylococcus aureus 1725 by microdilution method. Type of assay: functional. The gist of the method:
as §2

Assay [19] concerns Staphylococcus aureus. In words: Antibacterial activity against Linezolid, methicillin-resistant Staphylococcus aureus 1651 by microdilution method. Type of assay: functional. Put shortly:
as §2

The subject of assay [20] is Staphylococcus aureus. Kind of assay: Antibacterial activity against community-acquired Staphylococcus aureus 2144 by microdilution method. Type of assay: functional. The gist of the method:
as §2

Assay [21] deals with Staphylococcus epidermidis. Kind of assay: Antibacterial activity against methicillin-sensitive Staphylococcus epidermidis 1597 by microdilution method. It counts as functional. Put shortly:
as §2

In assay [22] the test system is Staphylococcus epidermidis. Kind of assay: Antibacterial activity against methicillin-resistant Staphylococcus epidermidis 1452 by microdilution method. It counts as functional. The gist of the method: as §2
The subject of assay [23] is Staphylococcus epidermidis. Kind of assay: Antibacterial activity against Staphylococcus epidermidis 495 by microdilution method. It counts as functional. Put shortly:
as §2

For assay [24], the system named is Enterococcus faecalis. In words: Antibacterial activity against vancomycin-resistant Enterococcus faecalis 846 by microdilution method. It counts as functional. Put shortly: as §2
For assay [25], the system named is Enterococcus faecium. Kind of assay: Antibacterial activity against vancomycin-sensitive Enterococcus faecium 843 by microdilution method. It counts as functional. The gist of the method:
as §2

Assay [26] deals with Enterococcus faecium. In words: Antibacterial activity against vancomycin-resistant Enterococcus faecium 1254 by microdilution method. Type of assay: functional. Put shortly:
as §2

Assay [27] has as its system Streptococcus pneumoniae. In words: Antibacterial activity against penicillin-susceptible Streptococcus pneumoniae 866 by microdilution method. It counts as functional. Put shortly:
as §2

In assay [28] the test system is Streptococcus pneumoniae. Kind of assay: Antibacterial activity against penicillin-resistant Streptococcus pneumoniae 940 by microdilution method. Type of assay: functional. The gist of the method: as §2
Assay [29] has as its system Streptococcus pneumoniae. In words: Antibacterial activity against penicillin-resistant Streptococcus pneumoniae 748 by microdilution method. Type of assay: functional. The gist of the method:
as §2

In assay [30] the test system is Streptococcus pneumoniae. Kind of assay: Antibacterial activity against quinolone-resistant Streptococcus pneumoniae 376 by microdilution method. Type of assay: functional. The gist of the method:
as §2

Assay [31] has as its system Streptococcus pneumoniae. Kind of assay: Antibacterial activity against quinolone-resistant Streptococcus pneumoniae 379 by microdilution method. It counts as functional. The gist of the method: as §2
Assay [32] concerns Streptococcus pneumoniae. In words: Antibacterial activity against multidrug-resistant Streptococcus pneumoniae 933 by microdilution method. It counts as functional. Put shortly: as §2
In assay [33] the test system is Streptococcus pneumoniae. Kind of assay: Antibacterial activity against Streptococcus pneumoniae 1195 ATCC 49619 by microdilution method. Type of assay: functional. Put shortly:
as §2

In assay [34] the test system is Streptococcus pyogenes. Kind of assay: Antibacterial activity against Streptococcus pyogenes 723 by microdilution method. It counts as functional. Put shortly: as §2
For assay [35], the system named is Streptococcus agalactiae. Kind of assay: Antibacterial activity against Streptococcus agalactiae 2033 by microdilution method. It counts as functional. Put shortly: as §2
Assay [36] concerns Moraxella catarrhalis. Kind of assay: Antibacterial activity against Moraxella catarrhalis 557 by microdilution method. Type of assay: functional. Put shortly: as §2
Assay [37] concerns Haemophilus influenzae. In words: Antibacterial activity against ampicillin-resistant Haemophilus influenzae 1742 by microdilution method. It counts as functional. The gist of the method:
as §2

Assay [38] deals with Haemophilus influenzae. Kind of assay: Antibacterial activity against Haemophilus influenzae 1224 ATCC 49247 by microdilution method. It counts as functional. Put shortly:
as §2

Assay [39] has as its system Haemophilus parainfluenzae. In words: Antibacterial activity against Haemophilus parainfluenzae 2319 ATCC 7901 by microdilution method. It counts as functional. The gist of the method: as §2
Assay [40] relates to Escherichia coli. Kind of assay: Antibacterial activity against Escherichia coli 102 ATCC 25922 by microdilution method. It counts as functional. The gist of the method:
as §2

Assay [41] concerns Escherichia coli. Kind of assay: Antibacterial activity against extended spectrum beta-lactamase-producing Escherichia coli 2269 by microdilution method. Type of assay: functional. The gist of the method:
as §2

Assay [42] concerns Klebsiella pneumoniae. In words: Antibacterial activity against Klebsiella pneumoniae 2239 by microdilution method. Type of assay: functional. The gist of the method: as §2
Assay [43] has as its system Klebsiella pneumoniae. Kind of assay: Antibacterial activity against ampicillin beta-lactamase, multidrug-resistant Klebsiella pneumoniae 2262 by microdilution method. It counts as functional. The gist of the method: as §2
In assay [44] the test system is Serratia marcescens. In words: Antibacterial activity against Serratia marcescens 1635 by microdilution method. It counts as functional. Put shortly:
as §2

We go through three molecules from ChEMBL document CHEMBL1152312, “Neopyrrolomycins with broad spectrum antibacterial activity” (2009).

Converted amounts (≈) assume the structure as drawn. The source made the active and inactive calls. No cut-off for these calls is given here.

For the molecule `Oc1cc(Cl)cc(Cl)c1-n1cc(Cl)c(Cl)c1Cl` [NEOPYRROLOMYCIN C], the MIC90 in assay [1] was found to be 16 µg/mL (≈ 48.3 µM); in assay [2], 16 µg/mL (≈ 48.3 µM); in assay [3], 16 µg/mL (≈ 48.3 µM); in assay [4] it was 1 µg/mL (≈ 3.02 µM); in [5], 2 µg/mL (≈ 6.03 µM); in assay [6], 2 µg/mL (≈ 6.03 µM). In addition, the MIC90 amounted to 32 µg/mL (≈ 96.6 µM) in assay [7], 8 µg/mL (≈ 24.1 µM) in assay [8] and 2 µg/mL (≈ 6.03 µM) in [9]. In [5], this molecule yielded a minimum bactericidal concentration (MBC) of 8 µg/mL (≈ 24.1 µM). In addition, the outcome in [10] was Active. For the same molecule, in assay [11], the CC90 is 43 µg/mL (≈ 130 µM).
As for `Oc1cc(Cl)c(Cl)cc1-n1cc(Cl)c(Cl)c1Cl` [NEOPYRROLOMYCIN D], the MIC90 in assay [1] worked out at 16 µg/mL (≈ 48.3 µM); in assay [2], 16 µg/mL (≈ 48.3 µM); in [3], 16 µg/mL (≈ 48.3 µM); in [4], 2 µg/mL (≈ 6.03 µM); in assay [5], 2 µg/mL (≈ 6.03 µM); in assay [6] it was 2 µg/mL (≈ 6.03 µM). In addition, the MIC90 in assay [7] was 32 µg/mL (≈ 96.6 µM); in [8], 8 µg/mL (≈ 24.1 µM); in assay [9] it was 4 µg/mL (≈ 12.1 µM). In assay [5], this molecule registered a minimal bactericidal concentration (MBC) of 8 µg/mL (≈ 24.1 µM). In addition, the result in [10] was Active. For the same molecule, the CC90 in [11] stood at 43 µg/mL (≈ 130 µM).
With `CN[C@H](CC(C)C)C(=O)N[C@H]1C(=O)N[C@@H](CC(N)=O)C(=O)N[C@H]2C(=O)N[C@H]3C(=O)N[C@H](C(=O)N[C@H](C(=O)O)c4cc(O)cc(O)c4-c4cc3ccc4O)[C@H](O)c3ccc(c(Cl)c3)Oc3cc2cc(c3O[C@@H]2O[C@H](CO)[C@@H](O)[C@H](O)[C@H]2O[C@H]2C[C@](C)(N)[C@H](O)[C@H](C)O2)Oc2ccc(cc2Cl)[C@H]1O` [VANCOMYCIN], the MIC90 was above 64 µg/mL in [12]; 2 µg/mL (≈ 1.38 µM) in assay [13]; 1 µg/mL (≈ 0.69 µM) in [14]; 1 µg/mL (≈ 0.69 µM) in [15]; 16 µg/mL (≈ 11 µM) in assay [16]; 8 µg/mL (≈ 5.52 µM) in assay [17]. Besides, the MIC90 in assay [18] was determined as 2 µg/mL (≈ 1.38 µM); in assay [19], 1 µg/mL (≈ 0.69 µM); in assay [20], 0.12 µg/mL (≈ 0.0828 µM); in assay [21], 2 µg/mL (≈ 1.38 µM); in assay [22] it was 4 µg/mL (≈ 2.76 µM); in assay [23], 2 µg/mL (≈ 1.38 µM). Moreover, the MIC90 in assay [24] was above 64 µg/mL; in assay [25] it was 2 µg/mL (≈ 1.38 µM); in assay [26], above 64 µg/mL; in assay [27] it was 0.5 µg/mL (≈ 0.345 µM); in [28] it was 0.25 µg/mL (≈ 0.173 µM); in [29], 0.5 µg/mL (≈ 0.345 µM). In addition, the MIC90 in [30] came out at 0.2 µg/mL (≈ 0.138 µM); in [31], 0.5 µg/mL (≈ 0.345 µM); in [32], 1 µg/mL (≈ 0.69 µM); in assay [33], 0.25 µg/mL (≈ 0.173 µM); in assay [34] it was 0.5 µg/mL (≈ 0.345 µM); in [35] it was 0.5 µg/mL (≈ 0.345 µM). The MIC90 is above 64 µg/mL in assay [36]; above 64 µg/mL in [37]; above 64 µg/mL in assay [38]; 64 µg/mL (≈ 44.2 µM) in assay [39]; above 64 µg/mL in [40]; above 64 µg/mL in assay [41]. Moreover, the MIC90 in assay [42], in [43] and in [44] was above 64 µg/mL in each case.

The term MBC denotes the lowest tested concentration that kills the bacteria rather than only halting them. Higher therefore signals less potent killing.
